The values that follow come from ChEMBL document CHEMBL3244193, “Design of species- or isozyme-specific enzyme inhibitors. 3. Species and isozymic differences between mammalian and bacterial adenylate kinases in substituent tolerance in an enzyme-substrate complex” (J Med Chem, 1979).

For assay [1], the target named is Adenylate kinase 2, mitochondrial (Rattus norvegicus, UniProt P29410). In words: Competitive inhibition of Sprague-Dawley rat liver adenylate kinase 2 by Lineweaver-Burk plot analysis. Put shortly:
(§1)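 Inhibition constants from the coupled NADH assay (A340, 23 °C, 0.25 mM AMP, pH 7.6). Two inhibitor levels were each run against five or more ATP levels: 0.1-0.8 mM for AK II/III, 0.15-1.1 mM for muscle AK. Ki applies to ATP-competitive inhibition and I50 to noncompetitive inhibition.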

The target in assay [2] is GTP:AMP phosphotransferase AK3, mitochondrial (Rattus norvegicus, UniProt P29411). In words: Competitive inhibition of Sprague-Dawley rat liver adenylate kinase 3 by Lineweaver-Burk plot analysis. Put shortly:
as §1

Assay [3] is described as follows: Noncompetitive inhibition of Escherichia coli adenylate kinase by Lineweaver-Burk plot analysis. The settings on record: read-out: I50. An outline of the steps: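 E. coli B AK partially purified by ammonium sulfate fractionation and DEAE-cellulose chromatography; the single AK-active protein had pI 4.9. ATP KM was 0.06 mM with AMP at 0.13–0.29 mM in the coupled NADH assay (A340, 23 °C, pH 7.6 Tris).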

The target of assay [4] is T1, Adenylate kinase isoenzyme 1 (Rattus norvegicus, UniProt P39069).
T1 sequence (P39069 whole entry): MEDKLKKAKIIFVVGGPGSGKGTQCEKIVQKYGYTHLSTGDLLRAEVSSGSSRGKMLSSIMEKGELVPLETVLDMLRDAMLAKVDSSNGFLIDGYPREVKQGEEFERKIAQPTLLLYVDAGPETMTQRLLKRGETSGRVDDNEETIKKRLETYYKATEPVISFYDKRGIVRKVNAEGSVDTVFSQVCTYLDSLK
Nature of the assay: Noncompetitive inhibition of Sprague-Dawley rat muscle adenylate kinase by Lineweaver-Burk plot analysis. The note with it: read-out: I50. Put shortly:
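Enzyme source: rat skeletal muscle homogenized in KHPO4/glucose/EDTA/dithioerythritol/glycerol buffer and spun 1 h at 90000g, 2 °C. Electrofocused at pH 6-8; the AK zone (pI 6.4) was dialyzed as for the liver isozymes and held at 4 °C.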

Chain of GTP:AMP phosphotransferase AK3, mitochondrial (P29411 whole entry): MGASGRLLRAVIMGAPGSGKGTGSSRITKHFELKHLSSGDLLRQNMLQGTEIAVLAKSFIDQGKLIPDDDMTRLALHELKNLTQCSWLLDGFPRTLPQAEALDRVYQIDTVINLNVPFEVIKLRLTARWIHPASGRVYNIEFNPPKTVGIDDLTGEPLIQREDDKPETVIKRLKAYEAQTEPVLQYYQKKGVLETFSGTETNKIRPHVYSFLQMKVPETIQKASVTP

The term Ki denotes the dissociation constant of the complex between target and ligand, obtained from inhibition or displacement. High values mean a looser hold on the target, low ones a stronger hold on the target. Regarding `CCSc1nc2c(N)ncnc2n1[C@@H]1O[C@H](COP(=O)(O)OP(=O)(O)OP(=O)(O)O)[C@@H](O)[C@H]1O`, the Ki in assay [1] stood at 80 µM; in assay [2], 50 µM. Besides, the IC50 in assay [3] amounted to 5900 µM.
As to `O=C(CI)NCCCCCNc1ncnc2c1ncn2[C@@H]1O[C@H](COP(=O)(O)OP(=O)(O)OP(=O)(O)O)[C@@H](O)[C@H]1O`, the IC50 in assay [3] is 4750 µM.
For the compound `CCCCCSc1nc2c(N)ncnc2n1[C@@H]1O[C@H](COP(=O)(O)OP(=O)(O)OP(=O)(O)O)[C@@H](O)[C@H]1O`, the figures for the Ki in assay [1] and in assay [2] were 80 µM and 60 µM, respectively.
The matching figures for `Nc1ncnc2c1nc(SCCO)n2[C@@H]1O[C@H](COP(=O)(O)OP(=O)(O)OP(=O)(O)O)[C@@H](O)[C@H]1O`: 250 µM and 220 µM.
On the same counts, the results for `Nc1ncnc2c1nc(SCCCCO)n2[C@@H]1O[C@H](COP(=O)(O)OP(=O)(O)OP(=O)(O)O)[C@@H](O)[C@H]1O` are 145 µM and 130 µM.
Turning to `CC(=O)NCCCCCCNc1ncnc2c1ncn2[C@@H]1O[C@H](COP(=O)(O)OP(=O)(O)OP(=O)(O)O)[C@@H](O)[C@H]1O`, the affinity in assay [2] corresponds to a Ki of 4750 µM. Moreover, the IC50 in assay [4] turned out to be 12900 µM.
For `CCCCSc1nc2c(N)ncnc2n1[C@@H]1O[C@H](COP(=O)(O)OP(=O)(O)OP(=O)(O)O)[C@@H](O)[C@H]1O`, the Ki in assay [1] was found to be 75 µM; in assay [2], 60 µM. Moreover, the IC50 in assay [4] stood at 6200 µM.
On the same counts, the results for `CSc1nc2c(N)ncnc2n1[C@@H]1O[C@H](COP(=O)(O)OP(=O)(O)OP(=O)(O)O)[C@@H](O)[C@H]1O` are 320 µM, 360 µM and 5950 µM.
For `CCCSc1nc2c(N)ncnc2n1[C@@H]1O[C@H](COP(=O)(O)OP(=O)(O)OP(=O)(O)O)[C@@H](O)[C@H]1O`, the Ki amounted to 55 µM in assay [1] and 65 µM in assay [2]. The IC50 in assay [4] came to 6150 µM; in assay [3], 4700 µM.
Turning to `Nc1ncnc2c1nc(Sc1ccccc1)n2[C@@H]1O[C@H](COP(=O)(O)OP(=O)(O)OP(=O)(O)O)[C@@H](O)[C@H]1O`, the Ki in assay [1] is 320 µM.
